The list is not random: actives were taken first. Their share in the collection is about 5.8%.
Pf Dd2 growth = P. falciparum Dd2 growth inhibitors, primary screen, SYBR Green fluorescence, single dose replicates. 72 h; active compounds read low. activity change, % at 10 µM. 2.3% of 94,000 active. AID 1159554, 2015; in the data active = activity change below about -80%; inconclusive = no clear call, values can overlap the other calls
KDM4C inh = inhibitors of GASC-1 (KDM4C) histone demethylase, primary screen, biochemical, single concentration HTS. Lysine-specific demethylase 4C (Homo sapiens), Q9H3R0. GST-KDM4C 2-372, H3K9me3 peptide, LANCE TR-FRET. inhibition, % at 12.5 µM. 0.15% of 96,000 active;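 active = mean replicate inhibition above about 25%, with at least 55% of replicates also reaching it, limit read from the data, passing the limit was not always enough; inconclusive = only one of those two conditions met; inactive = neither condition met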
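Test system: N-terminal GST-fused human GASC-1 (KDM4C) fragment, residues 2-372; quantity: GASC-1 enzyme at 10 nM final in reaction; dosing: single dose; schedule: 30 min demethylation and 1 h detection at room temperature; signal: LANCE TR-FRET, excitation 340 nm, emissions 618 and 671 nm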
IDH1 R132H inh = inhibitors of IDH1 R132H reductase, primary screen, biochemical, plate reader, single point. Isocitrate dehydrogenase [NADP] cytoplasmic (Homo sapiens), O75874. diaphorase/resazurin fluorescence, 60 min. inhibition, % at 10 µM. 0.18% of 70,000 active; in the data active = inhibition above about 34%; inconclusive = no clear call, values can overlap the other calls; inactive = below about 11%;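 note: 0% = DMSO and 100% = no enzyme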
Target sequence (O75874 whole entry R132H): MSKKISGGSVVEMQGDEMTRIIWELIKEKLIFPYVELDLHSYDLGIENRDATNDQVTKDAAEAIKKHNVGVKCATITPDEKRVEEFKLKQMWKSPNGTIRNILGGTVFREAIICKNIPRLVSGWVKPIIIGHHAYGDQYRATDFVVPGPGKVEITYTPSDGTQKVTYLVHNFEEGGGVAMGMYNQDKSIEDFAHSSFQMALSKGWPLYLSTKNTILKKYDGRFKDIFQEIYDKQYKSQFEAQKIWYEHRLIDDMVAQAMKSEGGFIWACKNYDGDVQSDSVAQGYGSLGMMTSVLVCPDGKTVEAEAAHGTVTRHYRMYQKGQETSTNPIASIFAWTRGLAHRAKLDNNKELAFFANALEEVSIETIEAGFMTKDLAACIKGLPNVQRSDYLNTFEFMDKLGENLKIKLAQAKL
T cruzi growth-1 = T. cruzi intracellular proliferation inhibitors, primary screen, cell-based, beta-gal Tulahuen parasites, NIH3T3 host, luminescence | inhibition, % at 8.34 µM | 5.9% of 77,000 active | T. cruzi beta-gal in NIH3T3, GalScreen luminescence, 90 h;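 active = mean inhibition above about 93%, with at least 55% of replicates each passing it, limit read from the data, passing the limit was not always enough; inconclusive = only one of those two conditions holds; inactive = neither condition holds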
T cruzi growth-2 = T. cruzi intracellular proliferation inhibitors, confirmation, cell-based, NIH3T3 host, beta-gal parasite, luminescence, cherry-pick; shares compounds with T cruzi growth-1; T. cruzi beta-gal in NIH3T3, GalScreen luminescence, 90 h; inhibition, % at 8.35 µM; 72% of 5,600 active; AID 651739, 2012;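 active = mean replicate inhibition above about 95% and at least 55% of replicates individually reaching it, limit read from the data; inconclusive = only one of the two criteria is met; inactive = neither criterion is met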
T cruzi growth-3 = inhibitors of intracellular T. cruzi replication, confirmation, NIH3T3 host cells, beta-gal parasites, cherry-pick, set 2. 21% of 5,600 active. shares compounds with T cruzi growth-1. T. cruzi beta-gal in NIH3T3, GalScreen luminescence, 90 h. AID 651740, 2012. inhibition, % at 2.09 µM;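 active = mean inhibition above about 95%, with at least 55% of replicates also reaching it, limit read from the data; inconclusive = meets just one of the two conditions; inactive = meets neither condition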;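 note: plate controls were neutral control median for no effect and positive control median for full effect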
NIH3T3 tox = cytotoxicity in mouse NIH/3T3 fibroblasts, confirmation, cytotoxicity control for T. cruzi proliferation inhibitor project, cell-based, cherry-pick, single point | shares compounds with T cruzi growth-1 | NIH/3T3 viability, CellTiter-Glo ATP luminescence, 90 h | cytotoxicity (signal decrease), % at 8.35 µM | 14% of 5,600 active | AID 651742, 2012;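 active = mean signal decrease across replicates above about 35% based on untreated-well scatter, with enough replicates individually passing, limit read from the data; inconclusive = no rule stated though some were filed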;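 note: 0% = median of neutral control wells and 100% = median of positive control wells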
NIH3T3 tox 2 = NIH/3T3 fibroblast cytotoxicity, confirmation, cytotoxicity control, cell-based, cherry-pick, single point, set 2; shares compounds with T cruzi growth-1; 56% of 5,600 active; NIH/3T3 viability, CellTiter-Glo ATP luminescence, 90 h; AID 651744, 2012; inhibition, % at 24.9 µM;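 active = mean loss of cell viability signal at or above a set limit, and enough replicates individually reaching it; inconclusive = meets only the mean limit or only the replicate share; inactive = meets neither condition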;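 note: 0% = median of neutral control wells and 100% = median of positive control wells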
Starred values were filed as active, the others as inactive; ? = inconclusive; . = no result given.

SMILES	Pf Dd2 growth	KDM4C inh	IDH1 R132H inh	T cruzi growth-1	T cruzi growth-2	T cruzi growth-3	NIH3T3 tox	NIH3T3 tox 2
OC[C@@H]1[C@H](c2ccc(-c3ccccc3)cc2)[C@H]2CN(CCC(F)(F)F)CCCCN12	-80*	-1	.	104*	103*	62	19	106*
C[C@@H]1CN([C@H](C)CO)C(=O)Cc2cc(NS(=O)(=O)c3ccc(Cl)cc3)ccc2O[C@H]1CN(C)Cc1ccc(C(=O)Nc2ccccc2N)cc1	-41	-1	.	.	.	.	.	.
O=C(c1ccc(F)cc1)N1CC[C@@H]2[C@@H](CO)Nc3ccc(-c4ccccc4F)cc3[C@@H]21	-51	-2	.	110*	104*	85	27	71*
COc1ccccc1C#Cc1ccc([C@@H]2[C@H](CO)N3CCCCN(S(C)(=O)=O)C[C@@H]23)cc1	-48	2	.	91	.	.	.	.
COc1ccc(NC(=O)N(C)C[C@@H]2Oc3c(NC(=O)CCCCCC(=O)Nc4ccccc4N)cccc3C(=O)N([C@@H](C)CO)C[C@H]2C)cc1	-27	-3	.	.	.	.	.	.
CNC[C@H]1Oc2cc(C#CCC(C)C)ccc2S(=O)(=O)N([C@H](C)CO)C[C@@H]1C	-25	-1	-2	15	.	.	.	.
COCC#Cc1ccc([C@H]2[C@H](CO)N3C(=O)CN(C(=O)C4CCOCC4)C[C@@H]23)cc1	20	1	.	.	.	.	.	.
C[C@@H]1CN([C@@H](C)CO)C(=O)c2ccccc2-c2ccccc2CO[C@H]1CN(C)S(=O)(=O)c1ccc(Cl)cc1	-62	0	.	87	.	.	.	.
COc1cccc(C#Cc2cnc3c(c2)C(=O)N([C@H](C)CO)C[C@H](C)[C@H](CN(C)C(=O)C2CCOCC2)O3)c1	-13	5	1	.	.	.	.	.
C[C@@H]1CN([C@H](C)CO)S(=O)(=O)c2ccc(C#Cc3ccccc3)cc2O[C@@H]1CN(C)S(C)(=O)=O	-40	-4	-1	69	.	.	.	.
COc1cccc(S(=O)(=O)N(C)C[C@@H]2Oc3ncc(C#CCN(C)C)cc3C(=O)N([C@@H](C)CO)C[C@H]2C)c1	-8	10	-1	103*	96*	93	2	3
COc1cccc(S(=O)(=O)N2C[C@@H](O)COC[C@@H]3O[C@@H](CC(=O)N4CCOCC4)CC[C@H]32)c1	5	1	.	8	.	.	.	.
CNC(=O)C[C@@H]1CC[C@@H]2[C@H](COc3ccc(NC(=O)c4ccc5c(c4)OCO5)cc3C(=O)N2C)O1	8	0	.	34	.	.	.	.
CC(C)NC(=O)N(C)C[C@@H]1OCc2cnnn2CCCC(=O)N([C@@H](C)CO)C[C@@H]1C	-5	0	1	-33	.	.	.	.
O=C(N[C@@H]1CC[C@@H](CCn2cc(C3CCCCC3)nn2)O[C@H]1CO)c1cccnc1	-33	2	0	.	.	.	.	.
CC(C)CC#Cc1ccc2c(c1)O[C@H](CN(C)C(=O)Cc1ccccc1)[C@@H](C)CN([C@H](C)CO)S2(=O)=O	-73	4	2	125*	98*	?	-6	105*
C[C@@H]1CN([C@@H](C)CO)S(=O)(=O)c2ccc(-c3ccncc3)cc2O[C@H]1CN(C)C(=O)C1CCC1	-14	2	8	108*	103*	78	5	46*
CCCNC(=O)Nc1ccc2c(c1)C(=O)N(C)C[C@H](OC)[C@@H](C)CN(C(C)=O)[C@@H](C)CO2	6	0	.	.	.	.	.	.
COc1ccccc1C#Cc1ccc([C@H]2[C@@H](CO)N3CCCCN(C(=O)C4CC4)C[C@@H]23)cc1	-59	.	.	110*	104*	65	57*	47*
C[C@H](CO)N1C[C@H](C)[C@H](CN(C)C(=O)C2CCCCC2)Oc2cc(C#CC3CC3)ccc2S1(=O)=O	-40	-2	.	?	106*	67	11	27
C[C@@H]1CCCCO[C@H](CN(C)C(=O)c2ccccc2)[C@H](C)CN([C@@H](C)CO)C(=O)c2cc(NC(=O)Cc3ccccc3)ccc2O1	-35	-2	0	.	.	.	.	.
Cc1ccccc1-c1ccc([C@@H]2[C@@H](CO)N3CCCCN(S(=O)(=O)c4ccc(F)cc4)C[C@@H]23)cc1	7	-1	.	108*	109*	82	30	81*
C[C@H](CO)N1C[C@H](C)[C@@H](CN(C)C)Oc2cc(C#Cc3ccccn3)ccc2S1(=O)=O	24	-1	-1	.	.	.	.	.
CC(=O)N1CC[C@H]2[C@H](CO)Nc3ccc(C#Cc4ccccc4F)cc3[C@H]21	-21	-3	.	.	.	.	.	.
C[C@@H]1CN([C@@H](C)CO)C(=O)Cc2cc(NS(=O)(=O)c3cccs3)ccc2O[C@H]1CN(C)Cc1ccc(C(=O)Nc2ccccc2N)cc1	-23	0	0	21	.	.	.	.
Cc1ccc(-c2ccc3c(c2)O[C@H](CN(C)Cc2cccnc2)[C@H](C)CN([C@@H](C)CO)S3(=O)=O)cc1	-39	-1	4	108*	97*	80	46*	95*
C[C@@H]1CN([C@@H](C)CO)C(=O)c2cc(NC(=O)C3CCCCC3)ccc2O[C@@H]1CN(C)Cc1ccc(C(F)(F)F)cc1	11	-1	1	72*	78	15	26	31*
COc1ccc(NC(=O)Nc2ccc3c(c2)C(=O)N([C@@H](C)CO)C[C@H](C)[C@@H](CN(C)C(=O)C2CCCCC2)OCCCC[C@@H](C)O3)cc1	?	0	0	95*	104*	5	0	-28
Cc1ccc(S(=O)(=O)N[C@H]2CC[C@H](CCn3cc(C4CC4)nn3)O[C@@H]2CO)cc1	0	5	0	.	.	.	.	.
Cc1ccc(S(=O)(=O)Nc2ccc3c(c2)C(=O)N([C@@H](C)CO)C[C@@H](C)[C@H](CN(C)S(=O)(=O)c2ccc(C)cc2)OCCCC[C@H](C)O3)cc1	-64	-3	.	?	106*	69	6	58*

Screens (PubChem)
